Source: ChEMBL document CHEMBL1145941, “Design, synthesis, and biological evaluation of indenoisoquinoline topoisomerase I inhibitors featuring polyamine side chains on the lactam nitrogen” (2003)

What was measured:
[1] = tested on: SN12C; assay: Cytotoxicity against human renal SN12C cancer cell lines.; format: functional
[2] = tested on: SF-539; assay: Cytotoxicity against human CNSSF-539 cancer cell lines.; format: functional
[3] = tested on: OVCAR-3; assay: Cytotoxicity against human ovarian OVCAR-3 cancer cell lines.; format: functional
[4] = tested on: Panel (Carcinoma cell lines); assay: Mean graph midpoint for growth inhibition of all human cancer cell lines.; format: functional; set-up: unit: µM
How it was run: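 Mean graph midpoint from the NCI screen, about 55 human cancer cell lines, test range 10^-8 to 10^-4 M. Computed as the average GI50 across all lines tested, with GI50 values below or above the range set to 10^-8 M or 10^-4 M.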

[5] = tested on: DU-145; assay: Cytotoxicity against human prostate DU-145 cancer cell lines.; format: functional
[6] = tested on: UACC-62; assay: Cytotoxicity against human melanoma UACC-62 cancer cell lines.; format: functional
[7] = tested on: HCT-116; assay: Cytotoxicity against human colon HCT116 cancer cell lines.; format: functional
[8] = tested on: HOP-62; assay: Cytotoxicity was determined in human lung HOP-62 cancer cell lines; format: functional
[9] = tested on: MDA-MB-435; assay: Cytotoxicity against human breast […] cancer cell lines.; format: functional
[10] = target: T1, DNA topoisomerase 1 (Homo sapiens) (UniProt P11387); assay: Inhibitory activity against DNA topoisomerase I; greater activity than the parent compound 1
T1 sequence (whole entry): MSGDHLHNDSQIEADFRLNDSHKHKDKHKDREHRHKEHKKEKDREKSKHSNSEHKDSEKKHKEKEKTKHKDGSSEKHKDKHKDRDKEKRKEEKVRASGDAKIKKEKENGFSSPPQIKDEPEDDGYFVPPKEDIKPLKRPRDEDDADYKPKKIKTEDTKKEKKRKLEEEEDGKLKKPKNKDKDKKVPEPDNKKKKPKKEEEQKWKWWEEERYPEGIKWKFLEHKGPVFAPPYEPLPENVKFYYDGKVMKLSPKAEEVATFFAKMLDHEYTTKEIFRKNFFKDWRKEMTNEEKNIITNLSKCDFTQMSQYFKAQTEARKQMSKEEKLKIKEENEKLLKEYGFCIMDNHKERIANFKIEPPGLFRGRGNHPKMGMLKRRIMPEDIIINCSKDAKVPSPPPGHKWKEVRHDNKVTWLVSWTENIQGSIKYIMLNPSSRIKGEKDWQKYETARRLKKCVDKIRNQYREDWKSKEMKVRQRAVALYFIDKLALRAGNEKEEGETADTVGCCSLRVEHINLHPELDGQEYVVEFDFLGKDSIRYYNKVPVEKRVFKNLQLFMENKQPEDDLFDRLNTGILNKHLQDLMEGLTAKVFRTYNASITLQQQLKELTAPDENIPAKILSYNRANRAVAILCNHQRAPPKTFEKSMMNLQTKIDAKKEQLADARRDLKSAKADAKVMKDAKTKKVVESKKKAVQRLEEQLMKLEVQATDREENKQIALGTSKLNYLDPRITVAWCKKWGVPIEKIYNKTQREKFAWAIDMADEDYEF

Row | SMILES | GI50 [1] | GI50 [2] | GI50 [3] | MGM [4] | GI50 [5] | GI50 [6] | GI50 [7] | GI50 [8] | GI50 [9] | Activity [10]
1 | COc1cc2c3c(n(CCN(C)C)c(=O)c2cc1OC)-c1cc2c(cc1C3=O)OCO2.O=CO | 4.4 µM | 0.9 µM | 10 µM | 3.1 | 1.9 µM | 1.2 µM | 0.66 µM | 1.1 µM | 6.1 µM | –
2 | COc1cc2c3c(n(CCCNCCCN)c(=O)c2cc1OC)-c1cc2c(cc1C3=O)OCO2 | 2.3 µM | 1.2 µM | 3.1 µM | 3.2 | 3.1 µM | 3.4 µM | 1.3 µM | 1.6 µM | 2.5 µM | greater activity than compound 1
3 | COc1cc2c3c(n(CCCNCC(OC)OC)c(=O)c2cc1OC)-c1cc2c(cc1C3=O)OCO2 | – | 6.7 µM | 6.9 µM | 2.1 | 0.54 µM | 2.86 µM | 0.18 µM | 0.45 µM | 10.8 µM | greater activity than compound 1
4 | C[C@@]1(O)C(=O)OCc2c1cc1n(c2=O)Cc2cc3ccccc3nc2-1 | 0.02 µM | < 0.01 µM | 0.22 µM | 0.04 | < 0.01 µM | < 0.01 µM | 0.03 µM | < 0.01 µM | 0.04 µM | greater activity than compound 1
5 | COc1cc2c3c(n(CCCNCCCNCCCN)c(=O)c2cc1OC)-c1cc2c(cc1C3=O)OCO2.Cl.Cl.Cl | 33 µM | > 100 µM | 0.88 µM | 59 | > 100 µM | 44 µM | 43 µM | – | 68 µM | –
6 | COc1cc2c3c(n(C)c(=O)c2cc1OC)-c1cc2c(cc1C3=O)OCO2 | 68 µM | 41 µM | – | 20 | 37 µM | 4.2 µM | 35 µM | 1.3 µM | 96 µM | –
7 | COc1cc2c3c(n(CCCNCCN)c(=O)c2cc1OC)-c1cc2c(cc1C3=O)OCO2.Cl.Cl | 0.37 µM | 0.43 µM | 0.7 µM | 0.88 | 0.72 µM | 0.65 µM | 0.56 µM | 0.38 µM | 1.6 µM | greater activity than compound 1
